Legend:
[1] = Hill slope for the compound was measured for inhibition of Crh kinase assay
[2] = Hill slope for the compound was measured for inhibition of histidine containing protein kinase assay
Method in brief: (§1)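 B. subtilis HPrK/P(Trx-His6-S-tag) kinase, 100 nM, added last to start the reaction with 10 µM HPr(His)6 or Crh(His)6, 0.5 mM [γ-32P]ATP, 5 mM MgCl2, 2 mM FBP, 0.1% BSA, 50 mM Tris pH 8, 10% DMSO; 37 °C, 10 min. Read-out is P81 paper capture, H3PO4 washes and scintillation counting. Thirteen serial inhibitor concentrations, typically in triplicate; EC50 and Hill coefficient from nonlinear regression.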

[3] = target: T1, HPr kinase/phosphorylase (Bacillus subtilis (strain 168), UniProt O34483); assay: Inhibition of histidine containing protein in kinase assay
T1 sequence (O34483 whole entry): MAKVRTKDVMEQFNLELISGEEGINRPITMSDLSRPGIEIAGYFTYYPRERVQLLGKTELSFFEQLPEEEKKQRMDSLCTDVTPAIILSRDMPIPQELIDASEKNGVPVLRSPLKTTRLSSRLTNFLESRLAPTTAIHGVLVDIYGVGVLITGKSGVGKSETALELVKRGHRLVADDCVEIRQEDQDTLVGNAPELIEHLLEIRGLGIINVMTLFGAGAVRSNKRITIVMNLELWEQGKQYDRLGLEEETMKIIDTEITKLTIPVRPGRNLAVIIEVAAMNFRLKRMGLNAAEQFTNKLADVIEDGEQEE
Method in brief: as §1

[4] = target: HPr kinase/phosphorylase (Bacillus subtilis) (UniProt O34483); assay: Effective concentration for inhibition of HPr kinase/phosphorylase in kinase assay
[5] = target: T2, HPr kinase/phosphorylase (Bacillus subtilis (strain 168)) (UniProt O34483); assay: Percent inhibition of Histidine containing protein K in kinase assay with histidine containing protein at 100 uM
T2 sequence (whole entry): T1 sequence (O34483 whole entry)
Method in brief: (§2)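 Single-point kinase test at 10 and 100 µM final compound. HPr(His)6 (10 µM) is phosphorylated by 100 nM B. subtilis HPrK/P(Trx-His6-S-tag) with 0.5 mM [γ-32P]ATP, 5 mM MgCl2, 2 mM FBP, 0.1% BSA, 50 mM Tris pH 8; 37 °C, 10 min. 32P incorporation measured on P81 paper by scintillation.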

[6] = target: T2, HPr kinase/phosphorylase (Bacillus subtilis (strain 168)); assay: Percent inhibition of Histidine containing protein K in kinase assay with histidine containing protein at 10 uM
Method in brief: as §2

[7] = target: T2, HPr kinase/phosphorylase (Bacillus subtilis (strain 168)); assay: Percent inhibition of Histidine containing protein K/P in kinase assay; parameters: concentration or dose not given beside the values; settings: concentration not given here
[8] = Effective concentration for inhibition of […] in phosphatase assay; parameters: species or system Bacillus subtilis
Method in brief: (§3)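 Substrates HPr(His)6 or Crh(His)6 (8 µM final) are first fully phosphorylated by HPrK/P with [γ-32P]ATP and FBP, pH 8, 37 °C. Inhibitor, 13 serial concentrations premixed with inorganic phosphate (K2HPO4/KH2PO4, pH 8.0, 1 mM final), then added and incubated 2 h at 37 °C. Precipitating top concentrations excluded. Read-out by P81/scintillation; mean of n = 3; EC50 and Hill coefficient by nonlinear regression.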

[9] = Combined index for the compound to that of ADP in kinase assay against histidine containing protein
Method in brief: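 B. subtilis HPrK/P(Trx-His6-S-tag), 100 nM, phosphorylating 10 µM HPr(His)6 or Crh(His)6; [γ-32P]ATP 0.5 mM, 50 mM Tris pH 8, 5 mM MgCl2, 2 mM FBP, 0.1% BSA, 37 °C, 10 min. Inhibitor and ADP co-varied at a constant ratio set by their separate EC50s; ≥13 conditions in triplicate. Chou-Talalay combination index computed at EC50.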

[10] = Hill slope for the compound was measured for inhibition of histidine containing protein phosphatase assay
Method in brief: as §3

[11] = Hill slope for the compound was measured for inhibition of Crh phosphatase assay
[12] = target: T1, HPr kinase/phosphorylase; assay: Inhibition of histidine containing protein in phosphatase assay
Method in brief: as §3

[13] = Combined index for the compound to that of ADP in kinase assay against Crh
[14] = Hill slope for the compound was measured for inhibition of histidine containing protein kinase assay along with ADP
Method in brief: (§4)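 Kinase reaction, 37 °C 10 min: 100 nM HPrK/P(Trx-His6-S-tag), 10 µM HPr(His)6 or Crh(His)6, 0.5 mM [γ-32P]ATP, 2 mM FBP, 0.1% BSA, pH 8 Tris. ADP given alone or combined with inhibitor at a fixed concentration ratio; ≥13 conditions in triplicate. Phosphate retained on P81 paper is counted. EC50 and Hill coefficient fitted by nonlinear regression.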

[15] = target: T1, HPr kinase/phosphorylase; assay: Inhibition of histidine containing protein in kinase assay with ADP
Method in brief: as §4

[16] = Effective concentration for inhibition of […] in kinase assay along with ADP; parameters: species or system Bacillus subtilis
Method in brief: as §4

[17] = Hill slope for the compound was measured for inhibition of Crh kinase assay along with ADP
[18] = target: T2, HPr kinase/phosphorylase (Bacillus subtilis (strain 168)); assay: Percent inhibition of Histidine containing protein K in kinase assay at 100 uM
Method in brief: as §2

[19] = target: T2, HPr kinase/phosphorylase (Bacillus subtilis (strain 168)); assay: Percent inhibition of Histidine containing protein K in kinase assay at 10 uM
Method in brief: as §2

Compound | inhibition [5] [%] | inhibition [6] [%] | further results
Nc1n(Cc2ccccc2)c2ccccc2[n+]1CCCCC[n+]1c(N)n(Cc2ccccc2)c2ccccc21 |  |  | Activity [1]: 1.3; Activity [2]: 1.3; EC50 [3]: 93 µM; EC50 [4]: 210 µM
CC(C)(C)OC(=O)NCCC[n+]1c(N)n(Cc2ccccc2)c2ccccc21 | 12 | 18 | 
Nc1n(Cc2ccccc2)c2ccccc2[n+]1CCCO | 6 | 4 | 
Nc1n(Cc2ccccc2)c2ccccc2[n+]1CCCCCCCCN1CCN(c2ccccc2)CC1 | 86 | 33 | 
CCC[n+]1c(N)n(Cc2ccccc2)c2ccccc21 | 14 | 13 | 
NC(=O)CCCCC[n+]1c(N)n(Cc2ccccc2)c2ccccc21 | 11 | 3 | 
Nc1ncnc2c1ncn2[C@@H]1O[C@H](COP(=O)(O)OP(=O)(O)O)[C@@H](O)[C@H]1O [ADENOSINE DIPHOSPHATE] |  |  | Activity [1]: 1.4; Activity [2]: 0.9; EC50 [3]: 4300 µM; EC50 [4]: 7400 µM
Nc1cc2c(n[n+]1CCCCCCCCCCCC[n+]1nc3c(cc1N)-c1ccccc1CC3)CCc1ccccc1-2 |  |  | inhibition [7]: < 5%
NCCCCCC[n+]1c(N)n(Cc2ccccc2)c2ccccc21 | 33 | 12 | 
CCCCCCCC[n+]1c(N)n(Cc2ccccc2)c2ccccc21 | 55 | 9 | 
CC(C)(C)OC(=O)NCCCCCCCCCCC[n+]1c(N)n(Cc2ccccc2)c2ccccc21 | 96 | 14 | 
Nc1n(Cc2ccccc2)c2ccccc2[n+]1CCCCCCCC[n+]1c(N)n(Cc2ccccc2)c2ccccc21 |  |  | Activity [1]: 2.2; Activity [2]: 1.1; EC50 [3]: 20 µM; EC50 [4]: 71 µM
Nc1n(Cc2ccccc2)c2ccccc2[n+]1CC(=O)[O-] | 3 | 2 | 
Nc1n(Cc2ccccc2)c2ccccc2[n+]1CCCCCCO | 5 | 13 | 
Nc1n(Cc2ccccc2)c2ccccc2[n+]1CCCCCCCCCCCCN1CCN(c2ccccc2)CC1 | 96 | 41 | 
Nc1cccc[n+]1CCCCCCCCCCCC[n+]1ccccc1N |  |  | inhibition [7]: < 5%
CNC(=O)C[n+]1c(N)n(Cc2ccccc2)c2ccccc21 | 7 | 7 | 

Compound | inhibition [5] [%] | inhibition [6] [%] | further results
Nc1n(Cc2ccccc2)c2ccccc2[n+]1CCCCCCCCCCCCNCc1ccccc1 | 96 | 50 | 
c1c[n+](CCCCCCCCCCCC[n+]2cc[nH]c2)c[nH]1 |  |  | inhibition [7]: < 5%
Nc1n(Cc2ccccc2)c2ccccc2[n+]1CCCCCCCCCCCC[n+]1c(N)n(Cc2ccccc2)c2ccccc21.Nc1ncnc2c1ncn2[C@@H]1O[C@H](COP(=O)(O)OP(=O)(O)O)[C@@H](O)[C@H]1O |  |  | EC50 [8]: 14 µM; Activity [1]: 2.4; CI [9]: 1; Activity [2]: 1.8; Activity [10]: 2.1; Activity [11]: 1.7; EC50 [12]: 16 µM; CI [13]: 1.1; Activity [14]: 2.2; EC50 [15]: 5.2 µM; EC50 [16]: 12 µM; EC50 [3]: 10 µM; EC50 [4]: 21 µM; Activity [17]: 2.3
CCCCCCCCCCCC[n+]1c(N)n(Cc2ccccc2)c2ccccc21 |  |  | Activity [1]: 6.4; Activity [2]: 5.3; inhibition [18]: 90%; inhibition [19]: 18%; EC50 [3]: 29 µM; EC50 [4]: 32 µM
Nc1c2ccccc2cc[n+]1CCCCCCCCCCCC[n+]1ccc2ccccc2c1N |  |  | inhibition [7]: < 5%
CCCCC[n+]1c(N)n(Cc2ccccc2)c2ccccc21 | 32 | 12 | 
Nc1n(Cc2ccccc2)c2ccccc2[n+]1CCCc1ccccc1 | 20 | 11 | 
Nc1n(Cc2ccccc2)c2ccccc2[n+]1Cc1ccccc1 | 33 | 13 | 
CC(C)(C)OC(=O)NCCCCCC[n+]1c(N)n(Cc2ccccc2)c2ccccc21 | 14 | 9 | 
Nc1n(Cc2ccccc2)c2ccccc2[n+]1CCCCCC(=O)[O-] | 10 | 3 | 
NCCC[n+]1c(N)n(Cc2ccccc2)c2ccccc21 | 24 | 18 | 
Nc1n(Cc2ccccc2)c2ccccc2[n+]1CCCCCCCCCCCCN1C(=O)c2ccccc2C1=O | 97 | 40 | 
Nc1n(Cc2ccccc2)c2ccccc2[n+]1CCCCCN1CCN(c2ccccc2)CC1 | 34 | 13 | 
Nc1n(Cc2ccccc2)c2ccccc2[n+]1CC(=O)Nc1ccccc1 | 16 | 13 | 
Cn1c(N)[n+](CCCCCCCCCCCC[n+]2c(N)n(C)c3ccccc32)c2ccccc21 |  |  | inhibition [7]: 64%
Nc1n(Cc2ccccc2)c2ccccc2[n+]1CCCCCNCc1ccccc1 | 53 | 12 | 
Nc1sc2ccccc2[n+]1CCCCCCCCCCCC[n+]1c(N)sc2ccccc21 |  |  | inhibition [7]: < 5%

Now from value to molecule, other results behind:

inhibition [5] [%] | inhibition [6] [%] | Compound | further results
51 | 9 | CCCCCCCCCCCC[n+]1c(N)n(Cc2ccc(Cl)c(Cl)c2)c2ccccc21 | 
21 | 17 | CCCCCCCCCCCC[n+]1c(N)n(Cc2ccc(Cl)cc2)c2ccccc21 | 
98 | 0 | CCCCCCCCCCCC[n+]1c(N)n(CCc2ccccc2)c2ccccc21 | 
96 | 38 | CCCCCCCCCCCC[n+]1c(N)n(CCCc2ccccc2)c2ccccc21 | 
37 | 9 | Nc1n(Cc2ccccc2)c2ccccc2[n+]1CCCCCCCCCCCO | 
96 | 46 | Nc1n(Cc2ccccc2)c2ccccc2[n+]1CCCCCCCCCCCCNc1ccccc1 | 
62 | 24 | NCCCCCCCCCCC[n+]1c(N)n(Cc2ccccc2)c2ccccc21 | 
23 | 0 | CCCCCCCCCCCC[n+]1c(N)n(Cc2ccc(C)cc2)c2ccccc21 | 
90 | 31 | Nc1n(Cc2ccccc2)c2ccccc2[n+]1CCCCCCCCCCCCN1CCOCC1 | 
95 | 34 | CCCCCCCCCCCC[n+]1c(N)n(Cc2ccc(OC)cc2)c2ccccc21 | 
93 | 35 | CN1CCN(CCCCCCCCCCCC[n+]2c(N)n(Cc3ccccc3)c3ccccc32)CC1 | 
93 | 11 | Nc1n(Cc2ccccc2)c2ccccc2[n+]1CCCCCCCCCCCCNC1CCCCC1 | 
39 | 2 | Nc1n(Cc2ccccc2)c2ccccc2[n+]1CCCCCCCCCCC(=O)[O-] | 
